Compound activity from PubChem BioAssay.
Runt-CBFb FRET – Runt domain-CBFb interaction inhibition. Q01196+Q13951. Cerulean-Runt/Venus-CBFb FRET ratio 530/480, 1 h. 220,000 compounds, 0.46% hits. inhibition, % at 20 µM;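 active = inhibition over about 50% at 20 µM in the single-dose screen, limit read from the data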
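Schedule: protein complex preformed 1 h, compound exposure 1 h, room temperature, dark; test system: Cerulean-labeled Runt domain protein; amount: 100 nM per protein; buffer or medium: Tris 50 mM pH 7.5, KCl, K2SO4, 0.01% BSA; read-out: loss of energy transfer signal; detection: FRET fluorescence; controls: 5 µM unlabeled CBFb as full-inhibition high control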
RanGTP-Imp inh – disruptors of Ran-importin-beta complex formation – biochemical, FRET, CFP-Ran, YFP-importin-beta, homogeneous, primary screen; 300,000 compounds, 1.1% hits; cell-free CFP-Ran/YFP-importin-beta FRET ratio; inhibition, % (no concentration beside the values); AID 2216;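 active = more than half of the replicate wells show a fall in the fluorescence ratio signal beyond about 16%, limit read from the data, passing the limit was not always enough; inconclusive = exactly half of the replicate wells pass the set limit; inactive = fewer than half of replicates pass the limit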
PERK inh – human PERK inhibition, primary cell-based screen | Q9NZJ5 | CHO PERK-DD fusion, SEAP luminescence translation reporter | inhibition, % at 5.6 µM | 220,000 compounds, 0.17% hits | AID 1416;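 active = inhibition above the mean inhibition of all tested compounds plus 3 SD, set separately per screening campaign, cut at about 2.9% in these data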;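 note: PERK kinase domain activated by AP20187 dimerizer at 100 nM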
eIF4E 4G PPI – blocks eIF4E binding to eIF4G | TR-FRET eIF4E-eIF4GI(517-606) binding, 2 h | 220,000 compounds, 0.37% hits | AID 782 | inhibition, % at 21.7 µM | P63073+Q04637;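 active = inhibition above about 30%, limit read from the data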
Hck Nef HTS – blocks Nef-activated human Hck kinase; inhibition, % at 20 µM; Recombinant Hck-YEEI plus Nef, Z-Lyte FRET kinase assay; 220,000 compounds, 0.68% hits; AID 463187;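 active = Hck-Nef kinase inhibition above about 50%, limit read from the data; inactive = inhibition below that limit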
Target sequence (P08631 whole entry, looked up): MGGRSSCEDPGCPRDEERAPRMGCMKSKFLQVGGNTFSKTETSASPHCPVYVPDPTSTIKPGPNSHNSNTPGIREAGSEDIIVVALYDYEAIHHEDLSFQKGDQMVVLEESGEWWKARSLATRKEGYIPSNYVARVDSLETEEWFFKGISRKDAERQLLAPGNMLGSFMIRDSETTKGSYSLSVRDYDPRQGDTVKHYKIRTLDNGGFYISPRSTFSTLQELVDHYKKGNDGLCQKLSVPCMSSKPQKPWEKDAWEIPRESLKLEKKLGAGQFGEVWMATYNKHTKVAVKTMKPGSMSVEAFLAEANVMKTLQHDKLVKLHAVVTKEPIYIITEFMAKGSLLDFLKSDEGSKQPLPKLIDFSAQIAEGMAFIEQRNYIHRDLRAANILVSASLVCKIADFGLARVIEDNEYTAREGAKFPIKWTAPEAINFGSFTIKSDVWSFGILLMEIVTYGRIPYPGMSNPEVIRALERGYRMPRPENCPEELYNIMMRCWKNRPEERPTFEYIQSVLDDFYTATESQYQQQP
Runt-SMMHC FRET – inhibitors of human RUNX1 Runt domain binding to CBFb-SMMHC; AID 1434; Q01196+Q13951; inhibition, % at 20 µM; Cerulean-Runt/Venus-CBFb-SMMHC FRET ratio 530/480, 1 h; 220,000 compounds, 0.74% hits;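 active = mean inhibition across duplicate retests at 20 µM reaching about 50%, limit read from the data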;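 note: inhibitors lower the FRET ratio by blocking Runt binding to CBFb-SMMHC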
YIC counter – counter-screen YIC FRET for RanGTP-importin-beta inhibitors; AID 435026; shares compounds with RanGTP-Imp inh; 1,000 compounds, 40% hits; Purified YIC probe, intramolecular FRET ratio YFP/CFP; IC50, µM;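 active = fitted half-maximal inhibitory concentration no more than tenfold above the top dose tested; inconclusive = flat fit with 30 to 70% activity, or poor fit; inactive = half-maximal concentration beyond tenfold above the top dose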
Hits are given with their value; . = inactive; ? = inconclusive; / = no result given. This is a sample that favours compounds with a hit; in the whole collection about 2.2% have one here.

SMILES | Runt-CBFb FRET | RanGTP-Imp inh | PERK inh | eIF4E 4G PPI | Hck Nef HTS | Runt-SMMHC FRET | YIC counter
CCN(CC)S(=O)(=O)c1ccc2oc(C(=O)NCc3ccc(C)cc3)c(C)c2c1 | . | . | . | . | . | . | /
CC(C)(C)c1ccc(S(=O)(=O)NCC(=O)N2CCN(C(=O)c3ccco3)CC2)cc1 | . | 20.6 | . | . | . | . | .
Cc1cc(Nc2ccc(O)cc2)n2c(nc3ccccc32)c1C#N | . | . | . | . | . | . | /
Nc1nc(-c2ccco2)nn1C(=O)c1ccc(Cl)cc1 | / | . | . | . | . | . | /
COC(=O)c1cccc(NC(=O)CSc2nnnn2C)c1 | . | . | . | . | . | . | /
CC(=O)C1=C(C)NC(SCc2cccc3ccccc23)=C(C#N)C1c1ccco1 (stereo not drawn) | . | . | . | . | . | . | /
NC(=O)c1c(N)sc2c1CCCC2 | . | . | . | . | . | . | /
CCc1c(C)c(C#N)c2nc3ccccc3n2c1-n1nc(C)cc1C | . | . | . | . | . | . | /
COc1ccc(C2=NOC(C)(c3nnc(-c4ccncc4)o3)C2)cc1 (stereo not drawn) | / | . | / | / | / | / | /
N#Cc1c(N)nc2c(c1-c1ccccc1)CCC2 | . | 29 | . | . | . | . | 9.8
Oc1c(C(Nc2nc3ccccc3s2)c2ccco2)ccc2cccnc12 (stereo not drawn) | . | 22 | . | . | . | . | .
CCCCN(C)C(=O)c1cccc(OC2CCN(CC(C)(C)C)CC2)c1 | / | 17.2 | / | / | / | / | .
N#CCCN(C(=O)Nc1ccc(Cl)cc1)c1ccccc1 | . | 96 | . | . | . | . | .
COc1cc([C@@H]2[C@H]3CN(C)CC=C3C(C#N)=C(N)C2(C#N)C#N)cc2c1OCO2 | . | 24 | . | . | . | 62 | 5.7
COc1ccc(-c2nc3ccc(C(=O)NCCCN4CCOCC4)cc3nc2-c2ccc(OC)cc2)cc1 | / | 21 | / | / | / | / | 22
COc1ccc(C(=O)N(C)c2c(C)n(C)n(-c3ccccc3)c2=O)cc1OC | . | . | . | . | . | . | /
Cn1c(=O)[nH]c2c(nc(-c3ccc(Cl)cc3)n2C)c1=O | / | 18 | / | / | / | / | 32
COc1ccc(-c2cc(C(=O)O)nc3ccc4ccccc4c23)cc1OC | . | 18 | . | . | . | . | .
COC(=O)c1c(NC(NC(=O)c2ccccc2)(C(F)(F)F)C(F)(F)F)sc2c1CCN(C)C2 | . | 48 | . | . | . | . | 40
COc1ccc2c(C)c(C(=O)N3CC[C@@H](N4CCC(O)CC4)[C@H](O)C3)oc2c1 | / | 16.0 | / | / | / | / | .
CCOc1ccc(C(=O)C2CCN(C(=O)c3ccccc3C(=O)O)CC2)cc1 | . | . | . | . | . | . | /
CCCOC(=S)NC(=O)c1sc2ccccc2c1Cl | . | 31 | . | . | . | . | .
COc1ccc(CCNc2oc(-c3ccco3)nc2C#N)cc1 | . | 26.2 | . | . | . | . | .
Cc1ccc(S(=O)(=O)Nc2c(C(=O)O)[nH]c3ccccc23)cc1C | / | . | / | / | / | / | /
OC(COc1ccc2ccccc2c1Cl)CN1CCOCC1 (stereo not drawn) | . | . | . | . | . | . | /
SMILES | Runt-CBFb FRET | RanGTP-Imp inh | PERK inh | eIF4E 4G PPI | Hck Nef HTS | Runt-SMMHC FRET | YIC counter
CCOC(=O)CC(=O)CSc1nc2c(cc1C#N)CCC2 | . | 16 | . | . | . | . | 24
Cc1ccc(-c2oc3ccccc3c(=O)c2O)cc1 | . | 21.6 | . | . | . | . | 16.8
Nc1nc2n(n1)C(c1cccc(Cl)c1)CC(c1ccc(F)cc1)N2 (stereo not drawn) | . | . | . | . | . | . | /
COc1cccc(=O)c2c(C)n(-c3cc(C)cc(C)c3)c(C)c12 | . | . | . | . | . | . | /
CC(C)S(=O)(=O)c1nsc2nc(=O)c(/C=C3\C=Nc4ccccc43)c(N)n12 | . | 31 | . | . | . | 80 | 9.7
COc1cc(NS(=O)(=O)c2ccc(NC(=S)NC(=O)c3sc4ccccc4c3Cl)cc2)ncn1 | . | / | . | . | . | . | /
CCN(CC)c1ccc2c(O)cc(=O)oc2c1 | . | . | . | . | . | . | /
Cc1[nH]c2ccccc2c1C(=O)COC(=O)c1ccc2c(=O)n3c(nc2c1)CCC3 | . | . | . | . | . | . | /
